Calls of active or inactive are those of the source. The calls are words filed in the database; no cut-off is given here.
What was measured:
[1] = Stability of compound in phosphate buffer at 7.4 assessed as drug degradation incubated for 1 hr by HPLC analysis; format: physicochemical; conditions: for Stability: buffer, pH 7.4, 1 h; for degraded at 1 h: phosphate buffer, pH 7.4, read-out: Drug degradation
How it was run: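 Compounds were incubated at assay conditions, 37 °C in phosphate buffer at pH 7.4, for 1 hour. Degradation was then assessed by HPLC analysis.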

[2] = molecular target: T1, Catechol O-methyltransferase (Homo sapiens) (UniProt P21964); experiment: Inhibition of S-COMT (unknown origin) assessed as scopoletin formation by measuring fluorescence using 6,7-dihydroxycoumarin as substrate at 10 uM and measured for 60 mins by fluorescence based microplate reader assay
T1 sequence (whole entry): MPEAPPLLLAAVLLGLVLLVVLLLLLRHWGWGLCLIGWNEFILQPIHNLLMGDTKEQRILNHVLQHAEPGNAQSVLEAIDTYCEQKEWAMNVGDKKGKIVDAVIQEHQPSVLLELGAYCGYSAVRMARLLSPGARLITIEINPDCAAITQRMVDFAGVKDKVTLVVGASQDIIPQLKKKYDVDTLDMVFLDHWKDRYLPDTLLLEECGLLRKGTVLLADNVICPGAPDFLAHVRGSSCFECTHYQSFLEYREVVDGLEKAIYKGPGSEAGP
How it was run: (§1)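 Soluble COMT (S-COMT) activity was run at 37 °C and pH 7.4. The substrate was aesculetin (6,7-dihydroxycoumarin) at 6 μM, which methylation converts to fluorescent scopoletin. Fluorescence was read over 60 min. Test catechols were added at 10 μM or 100 μM. Each was assayed at least in triplicate, and the signal was normalized to the no-inhibitor aesculetin fluorescence.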

[3] = molecular target: T1, Catechol O-methyltransferase (Homo sapiens); experiment: Inhibition of S-COMT (unknown origin) assessed as scopoletin formation by measuring fluorescence using 6,7-dihydroxycoumarin as substrate at 100 uM and measured for 60 mins by fluorescence based microplate reader assay; how it was run: as §1
[4] = Dissociation constant, pKa of compound pH 3.01 to 12.36 at 0.2 mM by spectroscopic analysis; format: physicochemical
How it was run: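 Five-buffer series in which CHES replaced Borax over pH 8.2–10.8, with KCl buffers added to widen the range. Compound dissolved in each buffer across pH 3.01–12.36 to a final 0.2 mM. Absorbance was read, normalized, and fitted to give the first and, where determinable, second catechol hydroxyl pKa.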

SMILES | Stability [1] | inhibition [2] | inhibition [3] | pKa at 200 µM [4] | degraded at 1 h [1]
NCCc1cc(O)c(O)cc1[N+](=O)[O-] | Stable | inactive | 50% | 6.33 | 
NCCc1cc(O)c(O)cc1C(=O)O | Stable | inactive | inactive |  | 
N#CCCc1cc(O)c(O)cc1[N+](=O)[O-] | Stable | inactive | Active |  | 
N#CCCc1ccc(O)c(O)c1 | Unstable | inactive | Active |  | 
NCCc1cc(O)c(O)cc1O [OXIDOPAMINE] |  | inactive | Active |  | > 40%
Oc1cc2c(cc1O)CNCC2 | Unstable | inactive | inactive |  | 
N#CCc1cc(O)c(O)cc1[N+](=O)[O-] |  | Active | Active | 6.23 | < 5%
N#Cc1cc(O)c(O)cc1CCN | Stable | inactive | 30% |  | 
N#CCc1ccc(O)c(O)c1 | Stable | inactive | Active | 9.6 | 
NCCc1ccc(O)c(O)c1 [DOPAMINE] | Stable |  |  | 8.66 | 
NCCc1cc(O)c(O)cc1Br | Stable | inactive | inactive |  | 
N#Cc1ccc(O)c(O)c1 | Stable | inactive | Active | 7.45 | 
